Bioassay records: PubChem BioAssay, several laboratories
Most compounds without a hit are left out; they make up all but 1.8% or so of the library.
Apaf1 inhib: human Apaf-1 inhibition | O14727 | reconstituted apoptosome caspase-3 activity, DEVD-Rh110 fluorescence | inhibition, % at 20 µM | actives 0.71% (n = 330,000) | AID 489030; active = inhibition of at least 40% at 20 µM;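 also: plate controls were DMSO wells for no effect and DEVD-CHO caspase inhibitor wells for full effect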
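detection = Rh110 fluorescence intensity | test system = biochemical Apaf-1 apoptosome reconstitution | also added = cytochrome c and DEVD-Rh110 substrate | schedule = 30 min plus 50 min, RT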
ZTA counter: counter-screen for EBNA-1 inhibitors: inhibitors of Epstein-Barr virus ZTA. AID 2234. inhibition, % at 11 µM. P03206. ZTA-DNA binding, fluorescence polarization. actives 0.15% (n = 320,000); in the data active = inhibition above about 33%
procasp7 counter: counter-screen for procaspase-3 activators: activators of human procaspase-7; P55210; recombinant procaspase-7, Ac-DEVD-pNA absorbance 405 nm; D23A/D198A/D206A triple mutant, cannot self-cleave; scale: DMSO 0, 5 µM enzyme 100; activation, % at 8.5 µM; actives 0.093% (n = 330,000); AID 463210;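 active = percent activation above the screen-wide mean plus 3 SD, cut at about 25% in these data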
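System: Uncleavable procaspase-7 mutant enzyme; Amount: 2 µM procaspase-7 mutant as dispensed; Schedule: 1 h compound preincubation, 2 h substrate cleavage, 25 °C; Measured by: 405 nm absorbance of p-nitroaniline; Evaluation: percent activation from buffer-corrected 0–120 min absorbance change; Control set: low DMSO alone, high DMSO plus 5 µM PC-7.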
GSTO1 counter: GSTO1 inhibition, counter-screen for RBBP9 inhibitors. P78417. recombinant GSTO1, activity-based probe fluorescence polarization. inhibition, % at 5.96 µM. actives 1.1% (n = 300,000). AID 1974;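 active = inhibition above the campaign mean inhibition plus 3 SD, cut at about 35% in these data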;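 also: 0% = GSTO1-1 with DMSO and 100% = wells lacking GSTO1-1 enzyme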
EBNA-1 inhibitor: blocks EBNA-1 binding to DNA | EBNA-1 DNA binding, fluorescence polarization | actives 0.34% (n = 300,000) | inhibition, % at 14.8 µM | AID 1950; in the data active = inhibition above about 28%
proCasp3 act: activates human procaspase-3 | actives 0.11% (n = 330,000) | activation, % at 8.5 µM | P42574 | AID 463141 | recombinant procaspase-3 D3A, Ac-DEVD-pNA absorbance 405 nm;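 active = activation above the mean of all tested compounds plus 3 SD, cut at about 21% in these data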;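 also: 0% = DMSO alone and 100% = DMSO wells spiked with extra 5 µM PC-3 D3A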
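Evaluation: percent activation relative to control range; Material: Procaspase-3 D3A mutant, all three cleavage aspartates alanine; Compound: single dose, 8.5 µM nominal compound, 0.8% DMSO; Replication: one well per compound; Signal: absorbance at 405 nm, 0 and 120 min; Schedule: 1 h preincubation plus 2 h reaction at 25 °C.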
EBNA-1 inh conf: EBNA-1 (EBV) inhibition, confirmation. AID 2292. actives 35% (n = 830). inhibition, % at 14.8 µM. Recombinant EBNA-1 DBD, Cy5-DNA fluorescence polarization. shares compounds with EBNA-1 inhibitor;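 active = mean inhibition across replicates above a set limit taken from the earlier primary screen, cut at about 28% in these data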;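 also: plate controls were EBNA-1 protein with DMSO for no effect and wells lacking EBNA-1 for full effect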
ZTA DNA inh trip: blocks Epstein-Barr virus ZTA in triplicate, EBNA-1 counter-screen; AID 2328; Zta-ZRE DNA binding, Cy5 fluorescence polarization; shares compounds with EBNA-1 inhibitor; inhibition, % at 11.1 µM; 830 tested, under 10 active;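 active = mean inhibition over triplicates above a set limit taken from the primary EBNA-1 screen, cut at about 37% in these data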;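 also: purified full length Zta protein with Cy5 labeled ZRE DNA probe; 0% = Zta with DMSO and 100% = wells lacking Zta protein; inhibitors lower polarization by freeing the labeled DNA probe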
The depositor's hits bear a star; x = not tested or not shown.

SMILES	Apaf1 inhib	ZTA counter	procasp7 counter	GSTO1 counter	EBNA-1 inhibitor	proCasp3 act	EBNA-1 inh conf	ZTA DNA inh trip
CCCN(CCC)CCNC(=O)C1(O)c2ccccc2NC(=O)N1c1cccc(OC)c1 (configuration not stated)	-1	-10	8	7	-6	7	x	x
CCCCNc1c(-c2ccc(-c3ccc(OC)cc3)c(OC)c2)nc2ccccn12	29	x	4	x	x	18	x	x
COc1ccc(CN2CC(C(=O)N3CCOCC3)CC2=O)cc1 (configuration not stated)	8	-3	4	7	47*	3	-13	-26
O=C1c2ccccc2C(=O)N1CCCc1cn(C[C@H]2CC[C@H](Cn3cc(CCCN4C(=O)c5ccccc5C4=O)nn3)O2)nn1	21	x	1	x	x	2	x	x
CCOc1ccc(NC(=O)c2cc3cc4ccc(OC)cc4nc3o2)cc1	-1	3	-2	4	29*	-6	45*	5
COC(=O)/C=C1/SC(=Nc2ccc(Cl)c(Cl)c2)NC1=O	4	-2	5	-8	41*	-2	-8	-10
Cn1c(O)c(N=NC(=O)c2cc(-c3cccs3)nc3ccccc23)c2ccccc21	1	-17	-6	0	109*	1	82*	-8
CC(=O)Nc1ccc(/C=C/c2nc(-c3ccccc3O)n[nH]2)cc1	13	1	9	-1	45*	4	-6	1
COc1ccc(C2C(C#N)=C(C)NC3=C2C(=O)c2ccccc23)cc1 (configuration not stated)	12	-5	-5	-8	-18	-2	x	x
Cc1ccccc1NC(=O)C1CCCN1S(=O)(=O)c1ccccc1C(F)(F)F (configuration not stated)	3	5	2	x	x	5	x	x
CSc1nc2ccc(NC(=O)c3ccc(Cl)s3)cc2s1	8	-6	-7	-6	38*	-7	34*	3
COc1ccc(NC(=O)c2ccc(OC(=S)N(C)c3ccc(OC)cc3)cc2)cc1	-33	13	1	2	34*	-3	19	8
O=C(Nc1ccc2nc3ccccc3nc2c1)c1ccc(Br)cc1	19	7	-3	-2	4	7	x	x
Cc1cc(=O)oc2c3c(cc(OCC(=O)N4CCC[C@H]4C(=O)O)c12)OC(C)(C)CC3	-11	-2	-7	3	174*	0	-1	-5
N#CC1=C(N)Oc2c(ccc3ccccc23)C1c1cccs1 (configuration not stated)	5	7	6	9	5	-2	x	x
COc1ccc(CNC(=O)CCCCCn2c(SCC#N)nc3cc4c(cc3c2=O)OCO4)cc1	-1	8	6	-5	38*	1	6	12
COc1ccc(-n2nc(C(=O)Nc3ccc4c(c3)OCO4)c3ccccc3c2=O)c(OC)c1	12	-15	-3	2	29*	1	35*	-8
Cc1ccc2nc(-c3cccc(NC(=O)c4ccc5c(c4)OCCO5)c3)oc2c1	8	19	8	-12	35*	7	23	7
Cc1cccc(N2CCN(S(=O)(=O)c3ccc(Cl)nc3)CC2C)c1 (configuration not stated)	3	x	5	x	x	2	x	x
O=C(CN1C(=O)NC2(CCOc3ccccc32)C1=O)NCCc1ccc(F)cc1 (configuration not stated)	1	x	2	x	x	-4	x	x
O=C(COC(=O)c1ccc([N+](=O)[O-])s1)NCCc1ccccc1	33	7	-10	x	x	3	x	x
COc1ccc(-c2csc(N3C(=O)CNC3=S)n2)cc1	x	-1	-4	14	82*	-1	44*	-11
Cc1ccc(S(=O)(=O)N(C)C)cc1NC(=O)C(C)N(C)CCOc1ccc(Cl)cc1 (configuration not stated)	19	-22	3	7	1	-1	x	x
COc1ccc2cc(/C=N/NC(=O)c3ccc(CN(c4ccc(C)c(C)c4)S(C)(=O)=O)cc3)c(Cl)nc2c1	5	-3	-3	-21	53*	7	24	14
O=C(COC(=O)c1cc(NS(=O)(=O)c2cccs2)ccc1O)Nc1cc(Cl)ccc1Cl	-9	12	4	-13	36*	5	15	6
SMILES	Apaf1 inhib	ZTA counter	procasp7 counter	GSTO1 counter	EBNA-1 inhibitor	proCasp3 act	EBNA-1 inh conf	ZTA DNA inh trip
c1cc2ccc3ccc(-n4cnnn4)c4ccc(c1)c2c34	8	27	5	-2	34*	-1	35*	22
Cc1nn(CC(=O)NCc2ccccc2)c(=O)c2ccccc12	0	-1	8	-4	-5	-1	x	x
O=c1c(-c2ccc(Br)cc2)[n+]([O-])c2ccccc2n1OCc1ccccc1	-24	2	6	-7	0	-12	x	x
Cc1cccc(C(=O)N/N=C/c2ccc(OC3CSC3)cc2)c1	4	4	1	-2	35*	4	4	-4
COCCCNC(=O)Cn1ccc(N)nc1=O	7	-12	12	x	x	11	x	x
O=C(COC(=O)c1ccc(-n2cnnn2)cc1)Nc1cc(Cl)ccc1F	-12	-8	-1	x	x	2	x	x
CCS(=O)(=O)NCc1ccc2c(c1)cc(C)n2C	7	14	-1	1	0	5	x	x
Cc1ccc(SCC(=O)OCC(=O)N(CCC#N)c2ccccc2)cc1C	9	-4	-2	6	-14	2	x	x
O=C(CSc1nnc(C2CC2)n1CC1CCCO1)Nc1ccccc1Cl (configuration not stated)	1	-7	1	7	8	3	x	x
Cc1c(NC(=O)c2ccc(NS(=O)(=O)c3ccccc3)cc2)c(=O)n(-c2ccccc2)n1C	0	8	9	5	9	7	x	x
C/C(=N\NC(=O)c1c(Br)cnn1C)c1ccc(NC(=O)c2ccc(F)cc2)cc1	11	-12	3	4	50*	7	69*	1
COc1ccc(NC(=O)c2ccco2)c(NC(=O)c2ccc([N+](=O)[O-])cc2)c1	12	0	-11	-1	1	-5	x	x
CC(C)Cc1nnc(NC(=O)CCC(=O)NC2CCCC2)s1	-5	-11	3	4	-4	7	x	x
NS(=O)(=O)c1ccc(NC(=O)c2ccc(COc3ccccc3)o2)cc1	3	3	-3	-5	39*	-2	20	-2
NC(=S)N/N=C/c1ccccc1O	-9	5	14	-16	-3	11	x	x
COc1cccc(-c2cc(C(=O)Nc3cnn(Cc4ccc(F)cc4)c3)no2)c1	-1	-2	2	2	47*	-5	32*	18
